ChEMBL document CHEMBL3867438, “Cytotoxic Tirucallane and Apotirucallane Triterpenoids from the Stems of Picrasma quassioides” (J Nat Prod, 2016)

Experiments:
Assay type in all cases: functional, cell-based
[1] = Cytotoxicity against human MKN28 cells assessed as inhibition of cell proliferation after 48 hrs by MTT assay; conditions: MKN-28, 48 h
How it was run: (§1)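 Cells grown in DMEM with 10% FBS, 100 U/mL penicillin, 100 μg/mL streptomycin, 37 °C, 5% CO2. Seeded 5 × 10^3 cells/well, 12 h, then exposed to compounds for 48 h. MTT (5 mg/mL stock) added for 4 h at 37 °C, formazan dissolved in DMSO, absorbance read at 570 nm. IC50 relative to untreated control. Triplicate, repeated twice; cis-platinum as positive control.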

[2] = Cytotoxicity against human A549 cells assessed as inhibition of cell proliferation after 48 hrs by MTT assay; conditions: A549, 48 h; how it was run: as §1
[3] = Cytotoxicity against human MCF7 cells assessed as inhibition of cell proliferation after 48 hrs by MTT assay; conditions: MCF7, 48 h; how it was run: as §1

Row | Compound | IC50 [1] | IC50 [2] | IC50 [3]
1 | CCOC(=O)CC[C@]1(C)[C@H]2CC[C@@]3(C)[C@H]([C@@H](C)CC/C=C(\C)CO)CC[C@]3(C)C2=CC[C@H]1C(C)(C)O | > 10 µM | > 10 µM | > 10 µM
2 | CCO[C@H]1O[C@@H]([C@H](O)C(C)(C)O)C[C@H]1[C@@H]1CC[C@]2(C)C3=CC[C@H]4C(C)(C)C(=O)CC[C@]4(C)C3=CC[C@@]12C | 8.3 µM | > 10 µM | > 10 µM
3 | C[C@@H](C[C@@H](O)[C@H](O)C(C)(C)O)[C@@H]1CC=C2[C@]3(C)[C@H](O)[C@@H](O)[C@H]4C(C)(C)C(=O)CC[C@]4(C)[C@H]3CC[C@]21C | > 10 µM | > 10 µM | > 10 µM
4 | CC(C)(O)[C@@H]1[C@@H](O)[C@H]([C@@H]2CC=C3[C@]4(C)[C@H](O)C[C@H]5C(C)(C)[C@H](O)CC[C@]5(C)[C@H]4CC[C@]32C)C[C@H]1O | > 10 µM | > 10 µM | > 10 µM
5 | C[C@@H](C[C@@H](O)[C@@H](O)C(C)(C)O)[C@@H]1CC[C@]2(C)C3=CC[C@H]4C(C)(C)C(=O)CC[C@]4(C)[C@H]3CC[C@@]12C | 6.9 µM | 8 µM | 8.5 µM
6 | CO[C@@H]1O[C@H](C=C(C)C)C[C@H]1[C@@H]1CC[C@]2(C)C3=CC[C@H]4C(C)(C)[C@@H](O)CC[C@]4(C)[C@H]3CC[C@@]12C | 9.8 µM | > 10 µM | > 10 µM
7 | C[C@@H](C[C@@H](O)[C@H](O)C(C)(C)O)[C@@H]1CC=C2[C@]3(C)[C@H](O)C[C@H]4C(C)(C)C(=O)CC[C@]4(C)[C@H]3CC[C@]21C | > 10 µM | > 10 µM | > 10 µM
8 | CO[C@@H]1O[C@H](C=C(C)C)C[C@H]1[C@@H]1CC[C@]2(C)C3=CC[C@H]4C(C)(C)[C@H](O)CC[C@]4(C)[C@H]3CC[C@@]12C | > 10 µM | > 10 µM | > 10 µM
9 | CCO[C@@H]1O[C@@H](C=C(C)C)C[C@H]1[C@@H]1CC[C@]2(C)C3=CC[C@H]4C(C)(C)[C@@H](O)CC[C@]4(C)[C@H]3CC[C@@]12C | 7.9 µM | 8.3 µM | > 10 µM
10 | CCCCCC(=O)O[C@@H]1C[C@]2(C)C(=CC[C@H]2[C@]2(O)C[C@@H]([C@@H](O)C(C)(C)O)O[C@H]2OC)[C@]2(C)[C@H](O)C[C@H]3C(C)(C)C(=O)C=C[C@]3(C)[C@@H]12 | > 10 µM | > 10 µM | > 10 µM
11 | CCO[C@H]1O[C@H](C=C(C)C)C[C@H]1[C@@H]1CC[C@]2(C)C3=CC[C@H]4C(C)(C)[C@@H](O)CC[C@]4(C)[C@H]3CC[C@@]12C | > 10 µM | > 10 µM | > 10 µM
12 | COC1OC(C=C(C)C)C[C@H]1[C@@H]1CC[C@]2(C)C3=CC[C@H]4C(C)(C)[C@H](O)CC[C@]4(C)[C@H]3CC[C@@]12C (some centres undefined) | > 10 µM | > 10 µM | > 10 µM
13 | C[C@@H](C[C@@H](O)[C@H](O)C(C)(C)O)[C@@H]1CC[C@]2(C)C3=CC(=O)[C@H]4C(C)(C)[C@@H](O)CC[C@]4(C)[C@H]3CC[C@@]12C | > 10 µM | > 10 µM | > 10 µM
14 | CC(C)=CCC[C@H](C(=O)O)[C@@H]1CC[C@]2(C)C3=CC[C@@H]4[C@](C)(CC[C@H](O)[C@]4(C)CO)[C@H]3CC[C@@]12C | 9.1 µM | > 10 µM | > 10 µM
15 | CO[C@H]1O[C@@H](C=C(C)C)C[C@H]1[C@@H]1CC[C@]2(C)C3=CC[C@H]4C(C)(C)[C@@H](O)CC[C@]4(C)[C@H]3CC[C@@]12C | > 10 µM | > 10 µM | > 10 µM
16 | C[C@@H](C[C@@H](O)[C@H](O)C(C)(C)O)[C@@H]1CC[C@]2(C)C3=C(C(=O)C[C@@]12C)[C@@]1(C)CCC(=O)C(C)(C)[C@@H]1CC3=O | > 10 µM | > 10 µM | > 10 µM
17 | CCO[C@@H]1O[C@H]([C@@H](O)C(C)(C)O)C[C@H]1[C@@H]1CC[C@]2(C)C3=CC[C@H]4C(C)(C)[C@@H](O)CC[C@]4(C)C3=CC[C@@]12C | 9.1 µM | > 10 µM | > 10 µM
18 | COC(=O)[C@@H](CCC=C(C)C)[C@@H]1CC[C@]2(C)C3=CC[C@@H]4[C@](C)(CCC(=O)[C@]4(C)CO)[C@H]3CC[C@@]12C | 8.3 µM | > 10 µM | > 10 µM
19 | CCO[C@H]1O[C@@H]([C@H](O)C(C)(C)O)C[C@H]1[C@@H]1CC[C@]2(C)C3=CC[C@H]4C(C)(C)C(=O)CC[C@]4(C)[C@H]3CC[C@@]12C | > 10 µM | > 10 µM | > 10 µM
20 | CO[C@H]1O[C@H](C=C(C)C)C[C@H]1[C@@H]1CC[C@]2(C)C3=CC[C@H]4C(C)(C)[C@@H](O)CC[C@]4(C)[C@H]3CC[C@@]12C | 8.8 µM | > 10 µM | > 10 µM
21 | CCO[C@H]1O[C@@H]([C@H](O)C(C)(C)O)C[C@H]1[C@@H]1CC[C@]2(C)C3=CC=C4C(C)(C)C(=O)CC[C@]4(C)C3=CC[C@@]12C | > 10 µM | > 10 µM | > 10 µM
22 | CC1(C)OC[C@H]([C@@H]2CC[C@]3(C)C4=CC[C@H]5C(C)(C)[C@H](O)CC[C@]5(C)[C@H]4CC[C@@]23C)C[C@@H](O)[C@@H]1O | > 10 µM | > 10 µM | > 10 µM
23 | CCO[C@H]1O[C@H](C(C)(C)O)[C@@H](O)C[C@H]1[C@@H]1CC[C@]2(C)C3=CC[C@H]4C(C)(C)C(=O)CC[C@]4(C)[C@H]3CC[C@@]12C | > 10 µM | > 10 µM | > 10 µM
24 | CCO[C@@H]1O[C@@H]([C@H](O)C(C)(C)O)C[C@H]1[C@@H]1CC[C@]2(C)C3=CC[C@H]4C(C)(C)C(=O)CC[C@]4(C)[C@H]3CC[C@@]12C | > 10 µM | > 10 µM | > 10 µM
25 | CC(C)(O)[C@H]1OC[C@H]([C@@H]2CC[C@]3(C)C4=CC[C@H]5C(C)(C)C(=O)CC[C@]5(C)[C@H]4CC[C@@]23C)C[C@H]1O | > 10 µM | > 10 µM | > 10 µM
26 | C[C@@H](CC[C@H](O)C(C)(C)O)[C@@H]1CC[C@]2(C)C3=CC[C@H]4C(C)(C)C(=O)CC[C@]4(C)[C@H]3CC[C@@]12C | 9.1 µM | > 10 µM | > 10 µM
27 | CC(C)(O)[C@H]1OC[C@H]([C@H]2CC[C@]3(C)C4=CC[C@H]5C(C)(C)C(=O)CC[C@]5(C)[C@H]4CC[C@@]23C)C[C@H]1O | 6.7 µM | 7 µM | 9.9 µM
28 | CCO[C@H]1O[C@H](C(C)(C)O)[C@@H](O)C[C@H]1[C@@H]1CC[C@]2(C)C3=CC(=O)[C@H]4C(C)(C)C(=O)CC[C@]4(C)[C@H]3CC[C@@]12C | 8.2 µM | > 10 µM | > 10 µM
